Test results: ChEMBL document CHEMBL4043283, “Discovery and Preclinical Development of IIIM-290, an Orally Active Potent Cyclin-Dependent Kinase Inhibitor” (J Med Chem, 2018)
Converted amounts (≈) assume the structure as drawn.

Columns and labels:
[1] = organism: Homo sapiens; assay: Selectivity ratio of IC50 for CDK2/cyclin A (unknown origin) to IC50 for CDK9/cyclin T1 (unknown origin)
[2] = Pancreas to plasma partition coefficient, Kp of the compound in BALB/c mouse at 30 mg/kg, po measured at 8 hrs; format: ADME, organism-based; conditions: pancreas and plasma
[3] = tested on: Liver; assay: Intrinsic clearance in mouse liver S9 fraction assessed per mg of protein preincubated for 5 mins followed by NADPH addition measured after 30 mins by LC-MS/MS analysis; format: ADME, tissue-based; conditions: s9, 0.5 h
[4] = Chemical stability of compound in hydrochloric acid buffer at pH 1.2 assessed as parent compound remaining at 120 ug/ml after 24 hrs by HPLC method; format: physicochemical; conditions: read-out: Stability
[5] = Intrinsic clearance in human liver microsomes assessed per mg of protein at 100 uM after 30 mins by LC-MS/MS analysis; format: ADME, microsome; conditions: read-out: CLH
[6] = molecular target: CDK2/Cyclin A2 (Homo sapiens, UniProt P24941); assay: Inhibition of CDK2/cyclin A (unknown origin) using histone H1 as substrate after 30 mins in presence of [33P]-gamma-ATP by filter binding assay; format: protein-complex assay
[7] = Toxicity in po dosed Swiss albino mouse allografted with Swiss mouse EAC administered for 9 day; format: organism-based; conditions: in vivo
[8] = Intrinsic clearance in monkey liver microsomes assessed per mg of protein at 100 uM after 30 mins by LC-MS/MS analysis; format: ADME, Macaca mulatta, microsome; conditions: rhesus monkey, read-out: CLH
[9] = tested on: MOLT-4; assay: Antitumor activity against human MOLT4 cells xenografted in CD1 nude mouse assessed as tumor growth inhibition at 50 mg/kg, po qd administered on day 10 to 25 post tumor inoculation relative to control; format: functional; conditions: MOLT-4, po, 240 h, read-out: TGI
[10] = Half life in human liver microsomes at 100 uM after 30 mins by LC-MS/MS analysis; format: ADME, microsome
[11] = tested on: Liver; assay: Intrinsic clearance in human liver S9 fraction assessed per mg of protein preincubated for 5 mins followed by NADPH addition measured after 30 mins by LC-MS/MS analysis; format: ADME, tissue-based; conditions: s9, 0.5 h
[12] = tested on: A549; assay: Growth inhibition of human A549 cells after 48 hrs by MTT assay; format: functional; conditions: A549, 48 h
Procedure, shortened: (§1)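 Cancer cell lines sourced from the National Cancer Institute (USA). Cells kept in appropriate growth medium at 37 °C, 95% humidity, 5% CO2. Antiproliferation read by tetrazolium (MTT) assay. GI50 values were determined only for compounds selected after an initial single-concentration screen.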

[13] = tested on: LOX IMVI; assay: Growth inhibition of human LOXIMVI cells after 48 hrs by MTT assay; format: functional; procedure, shortened: as §1
[14] = tested on: MIA PaCa-2; assay: Induction of apoptosis in human MIAPaCa2 cells assessed as PARP cleavage by Western blot method; format: functional, cell-based
Procedure, shortened: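 Lysate protein quantified against a BSA standard; 70 μg resolved by SDS-PAGE, transferred to PVDF overnight at 4 °C, 30 V; blocked 1 h in 5% nonfat milk/TBST; primary antibodies 2–4 h, HRP anti-mouse secondary 1 h; ECL detection on X-ray film.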

[15] = Half life in Sprague-Dawley rat at 3 mg/kg, po by LC-MS/MS analysis; format: ADME, organism-based; conditions: in vivo
[16] = Chemical stability of compound in SGF at pH 1.2 assessed as parent compound remaining after 8 hrs by HPLC method; format: physicochemical; conditions: read-out: Stability
[17] = tested on: MIA PaCa-2; assay: Cell cycle arrest in human MIAPaCa2 cells assessed as accumulation at G2 phase at 1.5 uM after 24 hrs by propidium iodide staining-based flow cytometric method (reference value: 30%); format: functional
[18] = AUC in Sprague-Dawley rat at 3 mg/kg, po by LC-MS/MS analysis; format: ADME, organism-based; conditions: in vivo
[19] = molecular target: PRKCE (protein kinase C epsilon) (Homo sapiens, UniProt Q02156); assay: Inhibition of partial length wild type human PRKCE expressed in mammalian expression system at 0.5 uM by KINOMEscan method relative to control
Procedure, shortened: (§2)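 Competition binding screen (KINOMEscan) at 0.5 μM; primary binding read out as % of control, lower values indicating stronger interaction.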

[20] = AUC (0 to t) in BALB/c mouse at 10 mg/kg, po by LC-MS/MS analysis; format: ADME, organism-based; conditions: in vivo
[21] = AUC in BALB/c mouse at 10 mg/kg, po by LC-MS/MS analysis; format: ADME, organism-based; conditions: in vivo
[22] = Half life in mouse liver microsomes at 100 uM after 30 mins by LC-MS/MS analysis; format: ADME, microsome
Procedure, shortened: (§3)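 Parent loss followed over time to give half-life, with NADPH as cofactor for microsomal phase I metabolism.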

[23] = Intrinsic clearance in human hepatocytes assessed per million cells at 3 uM after 180 mins by LC-MS/MS analysis; format: ADME, cell-based, Hepatocyte; conditions: read-out: CLH
Procedure, shortened: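 Intrinsic clearance obtained from substrate disappearance over time, reported per mg protein (microsomes, S9) or per 10^6 cells (hepatocytes).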

[24] = tested on: NCI-H226; assay: Growth inhibition of human NCI-H226 cells after 48 hrs by MTT assay; format: functional; conditions: NCI-H226, 48 h; procedure, shortened: as §1
[25] = Half life in mouse hepatocytes at 3 uM after 180 mins by LC-MS/MS analysis; format: ADME, cell-based, Hepatocyte
[26] = molecular target: Cytochrome P450 1A2 (Homo sapiens, UniProt P05177); assay: Inhibition of human CYP1A2 using fluorogenic substrate preincubated with co-factor for 10 mins followed by enzyme-substrate addition by fluorometric method; format: ADME
Procedure, shortened: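 Cofactor plus test item or vehicle, in triplicate, preincubated 10 min at 37 °C; prewarmed enzyme–substrate mix added and incubated at 37 °C with shaking. Quench: acetonitrile (CYP2C19, CYP3A4) or 0.25 M Tris in 60% methanol (CYP2C9, CYP2D6). Metabolite fluorescence read; % inhibition computed against enzyme controls and enzyme-free blanks.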

[27] = Half life in dog hepatocytes at 3 uM after 180 mins by LC-MS/MS analysis; format: ADME, cell-based, Canis lupus familiaris, Hepatocyte
[28] = Thermodynamic equilibrium solubility of compound in SIF at pH 6.8 after 5 hrs by shake flask method; format: physicochemical; conditions: read-out: Therm_solubility
[29] = tested on: T47D; assay: Growth inhibition of human T47D cells after 48 hrs by MTT assay; format: functional; procedure, shortened: as §1
[30] = molecular target: Cyclin-dependent kinase 7/ cyclin H (Homo sapiens, UniProt P50613); assay: Inhibition of CDK7/cyclin H (unknown origin) after 30 mins in presence of [33P]-gamma-ATP by filter binding assay; format: protein-complex assay
[31] = molecular target: Tyrosine-protein kinase Blk (Homo sapiens) (UniProt P51451); assay: Inhibition of partial length wild type human BLK expressed in bacterial expression system at 0.5 uM by KINOMEscan method relative to control; procedure, shortened: as §2
[32] = tested on: MIA PaCa-2; assay: Growth inhibition of human MIAPaCa2 cells after 48 hrs by MTT assay; format: functional; conditions: MIA PaCa-2, 48 h; procedure, shortened: as §1
[33] = AUC (0 to infinity) in BALB/c mouse at 1 mg/kg, iv by LC-MS/MS analysis; format: ADME, organism-based; parameters: dose 1 mg/kg, route intravenous, time infinity; conditions: in vivo
[34] = molecular target: Dual specificity mitogen-activated protein kinase kinase 5 (Homo sapiens) (UniProt Q13163); assay: Inhibition of partial length wild type human MEK5 expressed in mammalian expression system at 0.5 uM by KINOMEscan method relative to control; procedure, shortened: as §2
[35] = Half life in rat liver microsomes at 100 uM after 30 mins by LC-MS/MS analysis; format: ADME, microsome; procedure, shortened: as §3

Cyclin-dependent kinase 7/ cyclin H, sequence (P51946 whole entry): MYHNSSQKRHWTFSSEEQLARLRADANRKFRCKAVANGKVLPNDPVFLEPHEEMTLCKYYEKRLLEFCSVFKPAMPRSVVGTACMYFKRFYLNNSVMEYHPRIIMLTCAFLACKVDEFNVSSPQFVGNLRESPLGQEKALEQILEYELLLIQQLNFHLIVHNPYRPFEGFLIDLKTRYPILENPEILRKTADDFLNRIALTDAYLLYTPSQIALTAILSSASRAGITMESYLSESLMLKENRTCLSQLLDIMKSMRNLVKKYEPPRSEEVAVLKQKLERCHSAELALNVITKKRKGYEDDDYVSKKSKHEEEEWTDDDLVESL
Cyclin-dependent kinase 7/ cyclin H, sequence (P50613 whole entry): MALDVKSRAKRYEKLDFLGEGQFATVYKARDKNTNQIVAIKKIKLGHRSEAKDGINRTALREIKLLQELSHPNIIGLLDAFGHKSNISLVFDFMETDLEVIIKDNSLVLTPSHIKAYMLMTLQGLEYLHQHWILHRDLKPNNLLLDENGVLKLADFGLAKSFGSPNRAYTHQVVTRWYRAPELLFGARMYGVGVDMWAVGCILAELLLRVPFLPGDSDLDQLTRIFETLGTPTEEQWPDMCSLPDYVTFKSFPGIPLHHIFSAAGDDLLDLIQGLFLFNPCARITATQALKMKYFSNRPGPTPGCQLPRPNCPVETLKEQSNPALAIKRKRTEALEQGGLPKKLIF
Dual specificity mitogen-activated protein kinase kinase 5 (Homo sapiens), sequence (Q13163 whole entry): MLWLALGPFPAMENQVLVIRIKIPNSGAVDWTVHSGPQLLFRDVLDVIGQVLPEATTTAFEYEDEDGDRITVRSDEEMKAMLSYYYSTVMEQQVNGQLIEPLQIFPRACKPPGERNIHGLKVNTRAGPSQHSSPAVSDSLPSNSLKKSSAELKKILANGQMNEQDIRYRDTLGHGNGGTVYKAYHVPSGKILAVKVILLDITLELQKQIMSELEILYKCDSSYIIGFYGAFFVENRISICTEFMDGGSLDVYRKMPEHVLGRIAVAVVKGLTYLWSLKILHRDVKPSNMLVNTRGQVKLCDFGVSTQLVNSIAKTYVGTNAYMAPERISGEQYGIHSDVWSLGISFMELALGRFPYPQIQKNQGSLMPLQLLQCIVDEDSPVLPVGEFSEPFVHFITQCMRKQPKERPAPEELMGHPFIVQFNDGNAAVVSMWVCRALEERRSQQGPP
Tyrosine-protein kinase Blk (Homo sapiens), sequence (P51451 2-505 limits assumed): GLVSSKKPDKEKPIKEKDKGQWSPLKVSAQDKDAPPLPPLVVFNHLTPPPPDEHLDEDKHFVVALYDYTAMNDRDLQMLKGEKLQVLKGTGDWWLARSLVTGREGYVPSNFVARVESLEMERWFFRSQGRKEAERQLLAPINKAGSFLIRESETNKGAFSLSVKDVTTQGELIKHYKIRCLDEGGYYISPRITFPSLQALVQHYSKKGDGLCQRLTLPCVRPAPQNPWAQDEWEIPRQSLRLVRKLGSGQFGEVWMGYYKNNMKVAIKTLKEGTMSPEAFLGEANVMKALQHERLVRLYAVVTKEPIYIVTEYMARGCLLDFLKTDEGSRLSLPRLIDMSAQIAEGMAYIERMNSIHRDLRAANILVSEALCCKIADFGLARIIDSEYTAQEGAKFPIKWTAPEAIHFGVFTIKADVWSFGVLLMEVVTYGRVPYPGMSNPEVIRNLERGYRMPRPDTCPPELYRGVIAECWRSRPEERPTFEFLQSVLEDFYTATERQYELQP
Cytochrome P450 1A2, sequence (P05177 whole entry): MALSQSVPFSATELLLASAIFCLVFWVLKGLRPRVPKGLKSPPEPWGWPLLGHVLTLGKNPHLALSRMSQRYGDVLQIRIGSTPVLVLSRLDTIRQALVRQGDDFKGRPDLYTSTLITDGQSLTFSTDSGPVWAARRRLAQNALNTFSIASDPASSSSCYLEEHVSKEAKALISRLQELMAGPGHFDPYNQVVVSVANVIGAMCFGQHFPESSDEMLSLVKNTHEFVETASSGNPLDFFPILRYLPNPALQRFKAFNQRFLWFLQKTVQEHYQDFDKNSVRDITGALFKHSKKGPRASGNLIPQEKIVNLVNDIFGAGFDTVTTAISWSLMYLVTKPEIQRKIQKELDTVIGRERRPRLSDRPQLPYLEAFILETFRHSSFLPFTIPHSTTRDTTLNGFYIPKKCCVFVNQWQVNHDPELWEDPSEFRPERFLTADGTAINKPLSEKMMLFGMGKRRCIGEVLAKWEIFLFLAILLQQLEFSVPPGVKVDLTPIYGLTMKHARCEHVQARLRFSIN
PRKCE (protein kinase C epsilon), sequence (Q02156 whole entry): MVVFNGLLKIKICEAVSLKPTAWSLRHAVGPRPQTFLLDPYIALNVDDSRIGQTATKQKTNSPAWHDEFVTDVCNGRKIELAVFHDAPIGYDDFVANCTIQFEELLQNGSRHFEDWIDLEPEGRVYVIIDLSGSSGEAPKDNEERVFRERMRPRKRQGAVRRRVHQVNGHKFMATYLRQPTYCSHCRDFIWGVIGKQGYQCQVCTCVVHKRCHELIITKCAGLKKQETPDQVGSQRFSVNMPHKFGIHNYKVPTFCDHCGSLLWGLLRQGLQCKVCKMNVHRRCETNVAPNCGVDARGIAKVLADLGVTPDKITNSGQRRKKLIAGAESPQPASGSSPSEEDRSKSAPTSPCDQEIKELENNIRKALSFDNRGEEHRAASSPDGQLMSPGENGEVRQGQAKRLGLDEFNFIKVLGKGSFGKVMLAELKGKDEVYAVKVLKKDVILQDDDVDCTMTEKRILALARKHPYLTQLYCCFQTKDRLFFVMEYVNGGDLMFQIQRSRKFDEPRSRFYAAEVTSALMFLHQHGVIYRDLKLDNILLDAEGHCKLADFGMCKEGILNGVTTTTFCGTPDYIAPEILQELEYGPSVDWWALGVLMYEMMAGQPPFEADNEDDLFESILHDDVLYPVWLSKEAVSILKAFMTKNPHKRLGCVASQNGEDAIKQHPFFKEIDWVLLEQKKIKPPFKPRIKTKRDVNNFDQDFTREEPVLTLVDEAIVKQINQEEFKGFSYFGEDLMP

CN1CC[C@H](c2c(O)cc(O)c3c(=O)cc(/C=C/c4c(Cl)cccc4Cl)oc23)[C@H](O)C1
Ratio IC50 [1]: 7
Kp at 8 h [2]: 6.79
CLint [3]: 16 µL/min/mg
remaining at 24 h, 120 ug/ml [4]: 100%
microsomal CLint at 100 µM [5]: < 8.6 µL/min/mg
IC50 [6]: 15.5 to 16 nM
MTD at 216 h [7]: 100 mg/kg
microsomal CLint at 100 µM [8]: 54.8 µL/min/mg
inhibition in vivo at 50 mg/kg [9]: 40 to 52%
half-life at 100 µM [10]: > 30 min
CLint [11]: 19 µL/min/mg
GI50 [12]: 4 µM
GI50 [13]: 4 µM
Activity [14]: Dose-dependent effect
half-life [15]: 280 min
remaining at 8 h [16]: 100%
Activity [17]: 19%
AUC [18]: 1.44 µM·h
inhibition at 0.5 µM [19]: > 98%
AUC(0-t) [20]: 4.5 µM·h
AUC [21]: 2.41 µM·h
half-life at 100 µM [22]: > 30 min
hepatocyte CLint at 3 µM [23]: 4.8 µL/min/1e6 cells
GI50 [24]: 4 µM
half-life at 3 µM [25]: 186 min
IC50 [26]: > 20 µM
half-life at 3 µM [27]: 281 min
solubility thermodynamic at 5 h [28]: 2.18 µg/mL (≈ 4.72 µM)
GI50 [29]: 6 µM
IC50 [30]: 711 nM
inhibition [31]: > 98%
GI50 [32]: 1000 nM
AUC(0-inf) [33]: 0.653 µM·h
inhibition [34]: > 98%
half-life at 100 µM [35]: > 30 min
